Measurements taken from ChEMBL document CHEMBL2384907, “Identification of substituted pyrimido[5,4-b]indoles as selective Toll-like receptor 4 ligands” (J Med Chem, 2013).
Activity calls are given as the source filed them. The calls are words filed in the database; no cut-off is given here.

Experiments:
Assay type in all cases: cell-based
[1] = molecular target: T1, Toll-like receptor 4 (Mus musculus) (UniProt Q9QUK6); assay: Activation of TLR4-mediated type 1 IFN release in C57BL/6 mouse BMDC cells after overnight incubation by luciferase reporter gene assay
T1 sequence (whole entry): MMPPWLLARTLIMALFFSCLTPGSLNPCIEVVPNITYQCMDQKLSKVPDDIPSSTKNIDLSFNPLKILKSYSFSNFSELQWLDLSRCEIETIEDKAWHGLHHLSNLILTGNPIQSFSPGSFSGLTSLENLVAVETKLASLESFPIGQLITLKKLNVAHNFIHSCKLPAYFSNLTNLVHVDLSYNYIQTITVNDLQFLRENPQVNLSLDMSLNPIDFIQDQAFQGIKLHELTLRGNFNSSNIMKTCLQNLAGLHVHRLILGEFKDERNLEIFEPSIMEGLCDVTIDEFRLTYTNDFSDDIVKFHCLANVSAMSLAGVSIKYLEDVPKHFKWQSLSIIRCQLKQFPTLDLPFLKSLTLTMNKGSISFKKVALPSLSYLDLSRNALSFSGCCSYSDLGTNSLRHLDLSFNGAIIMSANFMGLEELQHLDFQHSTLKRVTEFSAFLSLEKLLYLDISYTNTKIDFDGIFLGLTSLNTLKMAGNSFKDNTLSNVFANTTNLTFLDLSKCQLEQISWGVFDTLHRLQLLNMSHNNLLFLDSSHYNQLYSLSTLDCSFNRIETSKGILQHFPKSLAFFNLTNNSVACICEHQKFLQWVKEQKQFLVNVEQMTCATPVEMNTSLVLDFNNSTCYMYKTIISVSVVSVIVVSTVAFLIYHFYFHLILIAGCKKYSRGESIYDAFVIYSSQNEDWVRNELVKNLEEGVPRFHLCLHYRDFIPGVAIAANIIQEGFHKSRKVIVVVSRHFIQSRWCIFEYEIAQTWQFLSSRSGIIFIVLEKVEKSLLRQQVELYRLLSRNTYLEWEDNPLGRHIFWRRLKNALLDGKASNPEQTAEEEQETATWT
In short: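 Wild-type BMDC incubated overnight with graded concentrations (0.5% DMSO vehicle); 50 μL supernatant put on L929-ISRE luciferase reporter cells (5 × 10^4/well, DMEM-10) for 6 h; luciferase read, quantified against mouse IFN-β standard. Mean ± SEM of triplicates, two independent experiments.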

[2] = molecular target: Toll-like receptor 4 (Homo sapiens) (UniProt O00206); assay: Activation of human TLR4 transfected in HEK293 cells assessed as NFkappaB activation after 20 to 24 hrs by SEAP assay
In short: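 Human or mouse TLR4 HEK-Blue cells (2.5 × 10^4/well) incubated with graded concentrations for 20–24 h; NFκB-driven SEAP in culture supernatant measured colorimetrically.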

[3] = molecular target: T2, Toll-like receptor 7 (Homo sapiens) (UniProt Q9NYK1); assay: Activation of human TLR7 transfected in HEK293 cells at 10 uM after 20 to 24 hrs by SEAP assay
T2 sequence (whole entry): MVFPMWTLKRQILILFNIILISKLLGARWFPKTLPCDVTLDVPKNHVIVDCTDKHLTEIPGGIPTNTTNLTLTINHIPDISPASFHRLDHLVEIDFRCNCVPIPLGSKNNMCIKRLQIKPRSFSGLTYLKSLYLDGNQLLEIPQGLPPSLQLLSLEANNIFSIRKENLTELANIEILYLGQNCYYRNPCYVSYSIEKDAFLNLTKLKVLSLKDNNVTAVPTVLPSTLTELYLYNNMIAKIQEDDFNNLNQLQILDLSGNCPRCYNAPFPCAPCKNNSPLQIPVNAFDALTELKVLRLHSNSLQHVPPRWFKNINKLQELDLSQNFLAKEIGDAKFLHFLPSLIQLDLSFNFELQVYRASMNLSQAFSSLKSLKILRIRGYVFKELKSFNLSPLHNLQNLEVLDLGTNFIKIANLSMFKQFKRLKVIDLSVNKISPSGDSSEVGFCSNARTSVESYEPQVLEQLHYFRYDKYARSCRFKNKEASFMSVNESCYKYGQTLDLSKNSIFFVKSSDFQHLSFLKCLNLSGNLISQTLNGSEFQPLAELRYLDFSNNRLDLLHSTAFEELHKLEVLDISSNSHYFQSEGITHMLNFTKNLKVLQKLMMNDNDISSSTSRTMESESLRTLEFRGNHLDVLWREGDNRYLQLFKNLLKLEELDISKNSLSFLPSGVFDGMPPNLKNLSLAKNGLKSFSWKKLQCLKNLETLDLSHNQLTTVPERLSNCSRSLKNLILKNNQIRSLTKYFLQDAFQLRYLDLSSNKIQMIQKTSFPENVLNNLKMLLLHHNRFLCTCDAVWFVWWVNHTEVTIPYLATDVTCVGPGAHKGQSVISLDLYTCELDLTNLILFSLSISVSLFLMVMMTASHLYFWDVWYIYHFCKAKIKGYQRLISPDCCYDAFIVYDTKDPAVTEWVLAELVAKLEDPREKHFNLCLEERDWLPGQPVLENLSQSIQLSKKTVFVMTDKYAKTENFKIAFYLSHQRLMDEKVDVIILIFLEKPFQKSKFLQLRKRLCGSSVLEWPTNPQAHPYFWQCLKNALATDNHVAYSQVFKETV

Sequence of Toll-like receptor 4 (Homo sapiens) (O00206 whole entry): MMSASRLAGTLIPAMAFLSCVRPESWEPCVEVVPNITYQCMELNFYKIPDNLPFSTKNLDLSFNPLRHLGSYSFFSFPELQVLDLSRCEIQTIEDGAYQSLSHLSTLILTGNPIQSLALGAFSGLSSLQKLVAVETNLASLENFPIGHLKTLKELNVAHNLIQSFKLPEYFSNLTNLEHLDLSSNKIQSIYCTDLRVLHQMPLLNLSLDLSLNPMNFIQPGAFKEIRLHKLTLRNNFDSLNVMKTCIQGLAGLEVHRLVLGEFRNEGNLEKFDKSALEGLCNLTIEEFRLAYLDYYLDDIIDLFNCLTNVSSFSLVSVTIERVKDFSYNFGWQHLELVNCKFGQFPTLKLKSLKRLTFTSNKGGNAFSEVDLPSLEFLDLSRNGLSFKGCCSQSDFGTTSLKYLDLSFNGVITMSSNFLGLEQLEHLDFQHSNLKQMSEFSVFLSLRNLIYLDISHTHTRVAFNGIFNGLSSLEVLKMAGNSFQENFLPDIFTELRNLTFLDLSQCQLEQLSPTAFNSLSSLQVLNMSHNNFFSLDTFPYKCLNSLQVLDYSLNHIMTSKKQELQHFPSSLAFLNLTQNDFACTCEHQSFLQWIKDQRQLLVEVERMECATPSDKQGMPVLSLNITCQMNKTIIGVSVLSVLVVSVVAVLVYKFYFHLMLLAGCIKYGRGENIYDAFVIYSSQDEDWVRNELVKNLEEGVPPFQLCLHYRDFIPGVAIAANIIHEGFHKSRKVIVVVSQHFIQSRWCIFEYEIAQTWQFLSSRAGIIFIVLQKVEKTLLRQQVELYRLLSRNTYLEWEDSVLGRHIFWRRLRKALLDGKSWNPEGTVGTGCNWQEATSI

Activity [1]: Dose-dependent effect
Activity [2]: Dose-dependent effect
Activity [3]: inactive
Compound: O=C(CSc1nc2c([nH]c3ccccc32)c(=O)n1-c1ccccc1)NC1CCCCC1
